The results in this text go back to article PMC4980839 (Archiv der Pharmazie, 2010).

What all share (type): biochemical
For test [1], the target named is human PDE5 (Homo sapiens, UniProt O76074). The test is described as follows: PDE5 inhibition, IMAP fluorescence polarization phosphodiesterase assay. To be noted: for inhibition at 50 µM: read-out: % cGMP inhibition (50 μM).
Test [2] deals with PDE3B (Homo sapiens, UniProt Q13370). The test is described as follows: PDE3B inhibition. In outline:
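Reaction started with a substrate solution of 50 nM TAMRA-cGMP and/or Fl-cAMP. Run 60 min at room temperature, stopped with IMAP binding solution. Hydrolysis read as fluorescence polarization (TAMRA 530–590 nm).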

Test [3] deals with PDE4B (Homo sapiens, UniProt Q07343). The test is described as follows: PDE4B inhibition.
The target in test [4] is PDE11A (Homo sapiens, UniProt Q9HCR9). The test is described as follows: PDE11A inhibition.
[5] abbreviates: read-out: IC50 PDE3B cGMP, cGMP as substrate.

Where two headings read alike, the source gives them in different places.

PDE3B, sequence (Q13370 592-1112 limits assumed): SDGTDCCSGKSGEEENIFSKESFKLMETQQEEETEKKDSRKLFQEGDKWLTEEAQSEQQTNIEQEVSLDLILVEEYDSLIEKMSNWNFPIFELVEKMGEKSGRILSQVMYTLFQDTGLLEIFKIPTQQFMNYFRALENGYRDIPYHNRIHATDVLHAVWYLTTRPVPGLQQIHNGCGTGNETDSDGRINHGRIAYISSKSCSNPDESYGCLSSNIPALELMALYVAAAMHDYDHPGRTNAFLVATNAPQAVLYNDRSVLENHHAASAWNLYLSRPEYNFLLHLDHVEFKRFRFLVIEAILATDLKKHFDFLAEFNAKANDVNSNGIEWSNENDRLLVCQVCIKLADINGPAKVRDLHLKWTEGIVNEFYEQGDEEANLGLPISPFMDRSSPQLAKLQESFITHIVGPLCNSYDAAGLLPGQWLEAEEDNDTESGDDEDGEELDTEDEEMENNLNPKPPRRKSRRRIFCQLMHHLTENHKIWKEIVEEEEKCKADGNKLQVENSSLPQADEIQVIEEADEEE
PDE11A, sequence (Q9HCR9 whole entry): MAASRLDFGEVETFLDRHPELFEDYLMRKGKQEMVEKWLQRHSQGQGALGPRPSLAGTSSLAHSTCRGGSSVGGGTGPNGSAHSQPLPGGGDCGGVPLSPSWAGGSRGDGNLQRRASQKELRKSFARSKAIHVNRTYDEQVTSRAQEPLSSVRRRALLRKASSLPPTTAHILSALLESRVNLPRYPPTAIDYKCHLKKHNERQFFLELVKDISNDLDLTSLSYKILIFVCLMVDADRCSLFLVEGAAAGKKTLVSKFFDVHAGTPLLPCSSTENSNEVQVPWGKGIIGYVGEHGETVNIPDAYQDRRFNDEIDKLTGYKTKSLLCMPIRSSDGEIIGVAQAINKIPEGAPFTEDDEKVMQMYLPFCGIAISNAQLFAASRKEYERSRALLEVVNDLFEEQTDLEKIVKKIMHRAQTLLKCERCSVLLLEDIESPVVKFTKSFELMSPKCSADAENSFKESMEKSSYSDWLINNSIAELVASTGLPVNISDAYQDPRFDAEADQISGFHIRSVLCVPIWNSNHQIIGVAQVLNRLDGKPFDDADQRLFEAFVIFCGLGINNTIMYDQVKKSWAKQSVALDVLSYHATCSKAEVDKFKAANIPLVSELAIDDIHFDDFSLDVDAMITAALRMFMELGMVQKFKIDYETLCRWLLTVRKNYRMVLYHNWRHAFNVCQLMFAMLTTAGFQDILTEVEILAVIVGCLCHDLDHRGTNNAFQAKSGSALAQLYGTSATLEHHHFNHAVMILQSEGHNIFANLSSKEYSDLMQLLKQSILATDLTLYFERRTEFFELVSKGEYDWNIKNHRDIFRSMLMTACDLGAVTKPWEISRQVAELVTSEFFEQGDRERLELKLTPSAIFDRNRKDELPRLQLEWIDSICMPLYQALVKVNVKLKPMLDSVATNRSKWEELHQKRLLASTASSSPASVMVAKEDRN
PDE4B, sequence (Q07343 whole entry): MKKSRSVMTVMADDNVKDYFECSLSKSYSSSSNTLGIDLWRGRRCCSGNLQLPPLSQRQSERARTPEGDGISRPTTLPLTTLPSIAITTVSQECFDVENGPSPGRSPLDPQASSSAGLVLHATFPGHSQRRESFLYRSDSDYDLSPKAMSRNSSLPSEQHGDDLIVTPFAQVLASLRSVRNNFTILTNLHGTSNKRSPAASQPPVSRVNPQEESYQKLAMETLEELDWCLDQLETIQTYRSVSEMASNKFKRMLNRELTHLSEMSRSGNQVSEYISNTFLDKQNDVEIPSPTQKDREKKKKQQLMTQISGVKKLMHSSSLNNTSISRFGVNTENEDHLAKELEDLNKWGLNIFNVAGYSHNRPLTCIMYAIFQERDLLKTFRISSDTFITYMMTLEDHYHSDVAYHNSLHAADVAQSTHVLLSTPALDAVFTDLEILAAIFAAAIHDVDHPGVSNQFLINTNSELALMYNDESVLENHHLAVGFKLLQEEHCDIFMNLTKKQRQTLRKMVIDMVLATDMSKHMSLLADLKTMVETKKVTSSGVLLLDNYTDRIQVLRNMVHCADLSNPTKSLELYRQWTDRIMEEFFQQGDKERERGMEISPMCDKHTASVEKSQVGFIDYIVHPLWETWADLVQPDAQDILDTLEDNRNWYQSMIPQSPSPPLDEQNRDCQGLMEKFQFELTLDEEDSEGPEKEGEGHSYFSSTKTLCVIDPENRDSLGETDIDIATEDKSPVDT

With `COC(=O)[C@H]1Cc2c([nH]c3ccccc23)[C@@H](c2ccc(Cl)cc2)N1` [I, Methyl (1R,3R)-1-(4 chlorophenyl)-2,3,4,9-tetrahydro-1H-β-carboline-3-carboxylate], the inhibition at 50 µM in test [1] worked out at 35%.
The same measure, in the same setting: with `COC(=O)[C@H]1Cc2c([nH]c3ccccc23)[C@H](c2ccc(Cl)cc2)N1` [II, Methyl (1S,3R)-1-(4-chlorophenyl)-2,3,4,9-tetrahydro-1H-β-carboline-3-carboxylate] the figure was 4%; with `COC(=O)[C@@H]1Cc2c([nH]c3ccccc23)[C@H](c2ccc(Cl)cc2)N1` [III, Methyl (1S,3S)-1-(4-chlorophenyl)-2,3,4,9-tetrahydro-1H-β-carboline-3-carboxylate], 9%; with `COC(=O)[C@@H]1Cc2c([nH]c3ccccc23)[C@@H](c2ccc(Cl)cc2)N1` [IV, Methyl (1R,3S)-1-(4-chlorophenyl)-2,3,4,9-tetrahydro-1H-β-carboline-3-carboxylate], 48%.
In the case of `CC(C)(C)N1C(=O)[C@H]2Cc3c([nH]c4ccccc34)[C@@H](c3ccc(Cl)cc3)N2C1=O` [IX, (5R,11aR)-2-tert-Butyl-5-(4-chlorophenyl)-5,6,11,11a-tetrahydro-1H-imidazo[1’,5’:1,6]pyrido[3,4-b]indole-1,3(2H)-dione], in test [1], half-maximal inhibition (IC50) was put at 600 nM and the inhibition at 50 µM amounted to 100%.
`CN1CC(=O)N2[C@H](c3ccc4c(c3)OCO4)c3[nH]c4ccccc4c3C[C@@H]2C1=O` [Tadalafil, reference compound]: the IC50 in test [2] and in test [2] (setting [5]) was greater than 50000 nM in each case.
For `CCN1C(=O)[C@H]2Cc3c([nH]c4ccccc34)[C@@H](c3ccc(Cl)cc3)N2C1=O` [V, (5R,11aR)-2-Ethyl-5-(4-chlorophenyl)-5,6,11,11a-tetrahydro-1H-imidazo[1’,5’:1,6]pyrido[3,4-b]indole-1,3(2H)-dione], in test [1], the IC50 came out at 1100 nM and the inhibition at 50 µM was 85%.
In the case of `CCN1C(=O)[C@H]2Cc3c([nH]c4ccccc34)[C@H](c3ccc(Cl)cc3)N2C1=O` [VI, (5S,11aR)-2-Ethyl-5-(4-chlorophenyl)-5,6,11,11a-tetrahydro-1H-imidazo[1’,5’:1,6]pyrido[3,4-b]indole-1,3(2H)-dione], in test [1], the inhibition at 50 µM stood at 47%.
Still for that read-out and setting: next, `CCN1C(=O)[C@@H]2Cc3c([nH]c4ccccc34)[C@H](c3ccc(Cl)cc3)N2C1=O` [VII, (5S,11aS)-2-Ethyl-5-(4-chlorophenyl)-5,6,11,11a-tetrahydro-1H-imidazo[1’,5’:1,6]pyrido[3,4-b]indole-1,3(2H)-dione]: 30%; `CCN1C(=O)[C@@H]2Cc3c([nH]c4ccccc34)[C@@H](c3ccc(Cl)cc3)N2C1=O` [VIII, (5R,11aS)-2-Ethyl-5-(4-chlorophenyl)-5,6,11,11a-tetrahydro-1H-imidazo[1’,5’:1,6]pyrido[3,4-b]indole-1,3(2H)-dione]: 102%.
As to `CC(C)(C)N1C(=O)[C@H]2Cc3c([nH]c4ccccc34)[C@H](c3ccc(Cl)cc3)N2C1=O` [X, (5S,11aR)-2-tert-Butyl-5-(4-chlorophenyl)-5,6,11,11a-tetrahydro-1H-imidazo[1’,5’:1,6]pyrido[3,4-b]indole-1,3(2H)-dione], the inhibition at 50 µM in test [1] worked out at 54%.
On the same count and under the same terms, next, `CC(C)(C)N1C(=O)[C@@H]2Cc3c([nH]c4ccccc34)[C@H](c3ccc(Cl)cc3)N2C1=O` [XI, (5S,11aS)-2-tert-Butyl-5-(4-chlorophenyl)-5,6,11,11a-tetrahydro-1H-imidazo[1’,5’:1,6]pyrido[3,4-b]indole-1,3(2H)-dione]: 20%.
Regarding `CC(C)(C)N1C(=O)[C@@H]2Cc3c([nH]c4ccccc34)[C@@H](c3ccc(Cl)cc3)N2C1=O` [XII, (5R,11aS)-2-tert-Butyl-5-(4-chlorophenyl)-5,6,11,11a-tetrahydro-1H-imidazo[1’,5’:1,6]pyrido[3,4-b]indole-1,3(2H)-dione], in test [1], the IC50 is greater than 10000 nM and the inhibition at 50 µM was 83%.
With `O=C1[C@H]2Cc3c([nH]c4ccccc34)[C@@H](c3ccc(Cl)cc3)N2C(=O)N1c1ccc(Cl)cc1` [XIII, (5R,11aR)-2,5-Bis(4-chlorophenyl)-5,6,11,11a-tetrahydro-1H-imidazo[1’,5’:1,6]pyrido[3,4-b]indole-1,3(2H)-dione], the inhibition at 50 µM in test [1] was 22%.
In the case of `O=C1[C@H]2Cc3c([nH]c4ccccc34)[C@H](c3ccc(Cl)cc3)N2C(=O)N1c1ccc(Cl)cc1` [XIV, (5S,11aR)-2,5-Bis(4-chlorophenyl)-5,6,11,11a-tetrahydro-1H-imidazo[1’,5’:1,6]pyrido[3,4-b]indole-1,3(2H)-dione], in test [1], the inhibition at 50 µM was 29%.
As for `COC(=O)[C@@H]1Cc2c([nH]c3ccccc23)[C@H](c2ccc(Cl)cc2)N1C(=O)CCl` [XIX, Methyl (1S, 3S)-1-(4-chlorophenyl)-2-(chloroacetyl)-2,3,4,9-tetrahydro-1H-b-carboline-3-carboxylate], the “% cGMP inhibition (50 μM)” value in test [1] (PDE5, compound at 50 μM, triplicate, TAMRA-cGMP substrate) was determined as 6%.
On to `O=C1[C@@H]2Cc3c([nH]c4ccccc34)[C@H](c3ccc(Cl)cc3)N2C(=O)N1c1ccc(Cl)cc1` [XV, (5S,11aS)-2,5-Bis(4-chlorophenyl)-5,6,11,11a-tetrahydro-1H-imidazo[1’,5’:1,6]pyrido[3,4-b]indole-1,3(2H)-dione], for which the inhibition at 50 µM in test [1] worked out at 33%.
On to `O=C1[C@@H]2Cc3c([nH]c4ccccc34)[C@@H](c3ccc(Cl)cc3)N2C(=O)N1c1ccc(Cl)cc1` [XVI, (5R,11aS)-2,5-Bis(4-chlorophenyl)-5,6,11,11a-tetrahydro-1H-imidazo[1’,5’:1,6]pyrido[3,4-b]indole-1,3(2H)-dione], for which, in test [1], the IC50 was 1090 nM and the inhibition at 50 µM amounted to 84%.
As to `COC(=O)[C@H]1Cc2c([nH]c3ccccc23)[C@@H](c2ccc(Cl)cc2)N1C(=O)CCl` [XVII, Methyl (1R,3R)-1-(4-chlorophenyl)-2-(chloroacetyl)-2,3,4,9-tetrahydro-1H-β-carboline-3-carboxylate], in test [1], the inhibition at 50 µM was 25%.
Still for that read-out and setting: with `COC(=O)[C@H]1Cc2c([nH]c3ccccc23)[C@H](c2ccc(Cl)cc2)N1C(=O)CCl` [XVIII, Methyl (1S,3R)-1-(4-chlorophenyl)-2-(chloroacetyl)-2,3,4,9-tetrahydro-1H-β-carboline-3-carboxylate] the figure was 6%; with `COC(=O)[C@@H]1Cc2c([nH]c3ccccc23)[C@@H](c2ccc(Cl)cc2)N1C(=O)CCl` [XX, Methyl (1R,3S)-1-(4-chlorophenyl)-2-(chloroacetyl)-2,3,4,9-tetrahydro-1H-β-carboline-3-carboxylate], 78%.
For the compound `CCN1CC(=O)N2[C@H](c3ccc(Cl)cc3)c3[nH]c4ccccc4c3C[C@@H]2C1=O` [XXI, (6R,12aR)-2-Ethyl-6-(4-chlorophenyl)-2,3,6,7,12,12a-hexahydropyrazino[1’,2’:1,6]pyrido[3,4-b]indole-1,4-dione], the IC50 is greater than 50000 nM in test [3]; 706 nM in test [4] (IC50 PDE11A cAMP, cAMP as substrate); 157 nM in test [4] (IC50 PDE11A cGMP, cGMP as substrate); 3 nM in test [1] (read-out: IC50 PDE5A, Table 5 PDE panel); greater than 50000 nM in test [2]; greater than 50000 nM in test [2] (setting [5]). Besides, the “Selectivity index IC50 (PDE11/PDE5) cGMP/cGMP” value in test [4] (PDE11A with cGMP versus PDE5 with cGMP) is recorded as 52.3. For the same compound, the “potency compared with tadalafil” value in test [1] (PDE5 IC50 relative to tadalafil) is reported as “two-fold”. For the same compound, the inhibition at 50 µM in test [1] is 102%.
With `CCN1CC(=O)N2[C@@H](c3ccc(Cl)cc3)c3[nH]c4ccccc4c3C[C@@H]2C1=O` [XXII, (6S,12aR)-2-Ethyl-6-(4-chlorophenyl)-2,3,6,7,12,12a-hexahydropyrazino[1’,2’:1,6]pyrido[3,4-b]indole-1,4-dione], in test [1], the IC50 is 1720 nM and the inhibition at 50 µM was 80%.
As to `CCN1CC(=O)N2[C@@H](c3ccc(Cl)cc3)c3[nH]c4ccccc4c3C[C@H]2C1=O` [XXIII, (6S,12aS)-2-Ethyl-6-(4-chlorophenyl)-2,3,6,7,12,12a-hexahydropyrazino[1’,2’:1,6]pyrido[3,4-b]indole-1,4-dione], in test [1], the inhibition at 50 µM worked out at 45%.
Take `CCN1CC(=O)N2[C@H](c3ccc(Cl)cc3)c3[nH]c4ccccc4c3C[C@H]2C1=O` [XXIV, (6R,12aS)-2-Ethyl-6-(4-chlorophenyl)-2,3,6,7,12,12a-hexahydropyrazino[1’,2’:1,6]pyrido[3,4-b]indole-1,4-dione]: in test [1], half-maximal inhibition (IC50) required 1200 nM and the inhibition at 50 µM stood at 87%.
`CC(C)(C)N1CC(=O)N2[C@H](c3ccc(Cl)cc3)c3[nH]c4ccccc4c3C[C@@H]2C1=O` [XXV, (6R,12aR)-2-tert-Butyl-6-(4-chlorophenyl)-2,3,6,7,12,12a-hexahydropyrazino[1’,2’:1,6]pyrido[3,4-b]indole-1,4-dione]: the inhibition at 50 µM in test [1] is 55%.
The same measure, in the same setting: with `CC(C)(C)N1CC(=O)N2[C@@H](c3ccc(Cl)cc3)c3[nH]c4ccccc4c3C[C@@H]2C1=O` [XXVI, (6S,12aR)-2-tert-Butyl-6-(4-chlorophenyl)-2,3,6,7,12,12a-hexahydropyrazino[1’,2’:1,6]pyrido[3,4-b]indole-1,4-dione] the figure was 10%.
Same read-out and setting: next, `CC(C)(C)N1CC(=O)N2[C@@H](c3ccc(Cl)cc3)c3[nH]c4ccccc4c3C[C@H]2C1=O` [XXVII, (6S,12aS)-2-tert-Butyl-6-(4-chlorophenyl)-2,3,6,7,12,12a-hexahydropyrazino[1’,2’:1,6]pyrido[3,4-b]indole-1,4-dione]: 42%; `CC(C)(C)N1CC(=O)N2[C@H](c3ccc(Cl)cc3)c3[nH]c4ccccc4c3C[C@H]2C1=O` [XXVIII, (6R,12aS)-2-tert-Butyl-6-(4-chlorophenyl)-2,3,6,7,12,12a-hexahydropyrazino[1’,2’:1,6]pyrido[3,4-b]indole-1,4-dione]: 55%.
